Results published in ChEMBL document CHEMBL1133770, “Synthesis and antitumor activity of new benzoheterocyclic derivatives of distamycin A” (J Med Chem, 2000).
“And” between values parts separate entries of the source, which are not always exact repeats. Identical values can stand only once.

Key:
L1210 [1] = assay: In vivo median survival time of treated vs untreated mice x 100 against murine L1210 leukemia cells after iv treatment on day 1 after tumor iv transplant; type: functional, Mus musculus
L1210 [2] = assay: In vivo optimal nontoxic dose against murine L1210 leukemia cells after ip treatment on day 1 after tumor ip transplant; type: functional, Mus musculus
In short: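 L1210 leukemia cells (10^5/mouse) were implanted ip or iv in female mice, 10 per group. Compounds were made fresh in 10% Tween 80/90% saline and given ip or iv on day 1 after implant, over a dose-response range. […] Toxicity was judged by gross autopsy and weight loss.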

L1210 [3] = assay: In vivo median survival time of treated vs untreated mice x 100 against murine L1210 leukemia cells after ip treatment on day 1 after tumor iv transplant; type: functional, Mus musculus
L1210 [4] = assay: In vivo optimal nontoxic dose against murine L1210 leukemia cells after i.v. administration day 1 after tumor i.v. inoculation.
L1210 [5] = assay: In vitro antitumor activity evaluated against L1210 murine leukemia cell line; type: functional, cell-based; details: Mus musculus
In short: (§1)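 L1210 murine leukemia cells and their doxorubicin-resistant and tallimustine-resistant sublines were grown as stationary suspension in RPMI 1640 with 10% fetal calf serum, 2 mM L-glutamine, β-mercaptoethanol and antibiotics. Compounds were dissolved in DMSO at 1 mg/mL (stock) and diluted in medium. Exponentially growing cells were exposed continuously for 48 h, and survivors were counted electronically. IC50 (cell number reduced to 50% of untreated control) was taken from dose-response curves. Duplicate cultures were used, with vehicle controls.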

L1210 [6] = assay: Ratio between IC50 value on resistant cells and sensitive cells; type: functional, Mus musculus; set-up: reference not given here
In short: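 Murine L1210 leukemia cells, parental and doxorubicin- or tallimustine-resistant sublines, were grown in stationary suspension in RPMI 1640 with 10% FCS, 2 mM glutamine, […] and antibiotics. Exponentially growing cells were exposed continuously for 48 h to graded concentrations from a 1 mg/mL DMSO stock, and survivors were counted electronically. IC50 came from dose-response curves, with duplicate cultures and at least two repeats. RI was the IC50 on resistant cells divided by the IC50 on sensitive cells.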

L1210 [7] = assay: Inhibition of growth in L1210 leukemia cells resistant to doxorubicin(DX).; type: functional, cell-based; details: Mus musculus; in short: as §1
L1210 [8] = assay: Inhibition of growth in L1210 leukemia cells resistant to Tallimustine.; type: functional, cell-based; details: Mus musculus; in short: as §1
Estrogen receptor = Estrogen receptor (Homo sapiens, UniProt Q92731+P03372); assay: Tested for 50% inhibition of generation of Human estrogen receptor polymerase chain reaction(PCR) products; type: protein assay
[9] = Resistance index(RI) = Ratio between IC50 value on resistant cells and sensitive cells; type: functional
In short: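 L1210/DX (doxorubicin-resistant), L1210/tallimustine-resistant and parental L1210 cells grown as stationary suspension in RPMI 1640 with 10% FCS. Compounds from 1 mg/mL DMSO stock, diluted in medium. Exponentially growing cells exposed continuously for 48 h, with duplicate cultures per concentration and vehicle controls. Survivors counted electronically; IC50 taken from dose-response curves. RI = resistant-line IC50 / parental L1210 IC50.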

Compound	T/C (L1210 [1]) [%]	Optimal dose (L1210 [2]) [mg/kg]	T/C (L1210 [3]) [%]	Optimal dose (L1210 [4]) [mg/kg]	IC50 (L1210 [5]) [nM]	Resistance index (L1210 [6])	IC50 (L1210 [7]) [nM]	IC50 (L1210 [8]) [nM]	IC50 (Estrogen receptor) [nM]	Resistance index [9]
Cl.Cn1cc(NC(=O)c2cc(NC(=O)c3cc(NC(=O)c4cc(N(CCCl)CCCl)cn4C)cn3C)cn2C)cc1C(=O)NCCC(=N)N	133	0.39	188	0.39	0.081	–	–	–	–	–
Cl.Cn1cc(NC(=O)c2cc(NC(=O)c3cc(NC(=O)c4cc(NC(=O)c5ccc(N(CCCl)CCCl)cc5)nn4C)cn3C)cn2C)cc1C(=O)NCCC(=N)N	–	3.1	144	–	34.5	326.2 and 302.3	0.42	10.4	–	–
Cl.Cn1cc(NC(=O)c2cc(NC(=O)c3cc(NC(=O)c4cc5cc(N(CCCl)CCCl)ccc5[nH]4)cn3C)cn2C)cc1C(=O)NCCC(=N)N	174	–	–	0.39	8	6.8 and 19	0.42	1.2	1	–
Cl.Cn1cc(NC(=O)c2cc(NC(=O)c3cc(NC(=O)c4cc5cc(NC(=O)c6ccc(N(CCCl)CCCl)cc6)ccc5[nH]4)cn3C)cn2C)cc1C(=O)NCCC(=N)N	163	–	–	3.1	95.3	5.7 and 9.2	0.54	0.88	7.5	–
Cn1cc(NC(=O)c2cc(NC(=O)c3cc(NC(=O)c4cc(NC=O)cn4C)cn3C)cn2C)cc1C(=O)NCCC(=N)N	–	–	–	–	–	–	0.42	1.2	–	–
Cl.Cn1cc(NC(=O)c2cc(NC(=O)c3cc(NC(=O)c4nc5cc(NC(=O)c6ccc(N(CCCl)CCCl)cc6)ccc5[nH]4)cn3C)cn2C)cc1C(=O)NCCC(=N)N	–	–	–	–	1420	6.8 and 19	0.42	1.2	5	–
Cl.Cn1cc(NC(=O)c2cc(NC(=O)c3cc(N(CCCl)CCCl)cn3C)cn2C)cc1C(=O)NCCC(=N)N	117	1.6	138	0.78	3.9	–	–	–	–	–
Cl.Cn1cc(NC(=O)c2cc(NC(=O)c3cc(NC(=O)c4ccc(N(CCCl)CCCl)cc4)cn3C)cn2C)cc1C(=O)NCCC(=N)N [TALLIMUSTINE CHLORIDE]	133	3.1	–	3.1	–	–	–	–	–	–
C=C(Br)C(=O)Nc1cn(C)c(C(=O)Nc2cc(C(=O)Nc3cc(C(=O)Nc4cc(C(=O)NCCC(=N)N)n(C)c4)n(C)c3)n(C)c2)n1.Cl	–	6.2	163	–	46.9	15.5 and 13.9	0.42	1.2	–	–
Cl.Cn1cc(NC(=O)c2cc(NC(=O)c3cc(NC(=O)c4cc5cc(NC(=O)c6ccc(N(CCCl)CCCl)cc6)ccc5o4)cn3C)cn2C)cc1C(=O)NCCC(=N)N	150	–	–	6.2	43.5	6.8 and 19	0.42	1.2	–	–
Cl.Cn1cc(NC(=O)c2cc(NC(=O)c3cc(NC(=O)/C=C/c4ccc(N(CCCl)CCCl)cc4)cn3C)cn2C)cc1C(=O)NCCC(=N)N	267	–	–	6.2	–	–	–	–	–	–
C=C(Br)C(=O)Nc1cc(C(=O)Nc2cc(C(=O)Nc3cc(C(=O)NCCC(=N)N)n(C)c3)n(C)c2)n(C)c1.Cl	–	–	–	–	–	68 and 156	–	1.2	–	–
Cl.Cn1cc(NC(=O)c2cc(NC(=O)c3cc(NC(=O)c4nc(NC(=O)c5ccc(N(CCCl)CCCl)cc5)cn4C)cn3C)cn2C)cc1C(=O)NCCC(=N)N	–	–	125	–	2370	2 and 2.1	0.42	5	–	–
C=C(Br)C(=O)Nc1ccc2c(c1)cc(C(=O)Nc1cc(C(=O)Nc3cc(C(=O)Nc4cc(C(=O)NCCC(=N)N)n(C)c4)n(C)c3)n(C)c1)n2C.Cl	192	–	–	6.2	2.4	–	43	150	–	–
Cl.Cn1cc(NC(=O)c2cc(NC(=O)c3cc(NC(=O)c4cc5cc(N(CCCl)CCCl)ccc5o4)cn3C)cn2C)cc1C(=O)NCCC(=N)N	200	–	–	0.39	3.7	6.8 and 19	0.42	1.2	3	–
C=C(Br)C(=O)Nc1ccc2c(c1)cc(C(=O)Nc1cc(C(=O)Nc3cc(C(=O)NCCC(=N)N)n(C)c3)n(C)c1)n2C.Cl	133	–	–	3.1	15.3	–	41	150	–	–
C=C(Br)C(=O)Nc1cc(C(=O)Nc2cc(C(=O)Nc3cc(C(=O)Nc4cc(C(=O)NCCC(=N)N)n(C)c4)n(C)c3)n(C)c2)n(C)c1.Cl	200	3.1	725	1.6	–	–	0.42	–	–	–
Cn1cc(NC(=O)c2cc(NC(=O)c3cc(NC=O)cn3C)cn2C)cc1C(=O)NCCC(=N)N [STALLIMYCIN]	–	–	–	–	10100	–	459000	142000	20	–
C=C(Br)C(=O)Nc1cc(C(=O)Nc2cc(C(=O)Nc3cc(C(=O)Nc4cc(C(=O)NCCC(=N)N)n(C)c4)n(C)c3)n(C)c2)n(C)n1.Cl	–	6.2	200	–	13.3	–	0.42	–	–	–
Cl.Cn1cc(NC(=O)c2cc(NC(=O)c3cc(NC(=O)c4cc(NC(=O)c5ccc(N(CCCl)CCCl)cc5)cn4C)cn3C)cn2C)cc1C(=O)NCCC(=N)N	–	–	–	0.4	–	19	–	1.2	–	–
C=C(Br)C(=O)Nc1ccc2oc(C(=O)Nc3cc(C(=O)Nc4cc(C(=O)Nc5cc(C(=O)NCCC(=N)N)n(C)c5)n(C)c4)n(C)c3)cc2c1.Cl	117	–	–	0.78	6.1	–	39	210	–	–
C=C(Br)C(=O)Nc1ccc2[nH]c(C(=O)Nc3cc(C(=O)Nc4cc(C(=O)Nc5cc(C(=O)NCCC(=N)N)n(C)c5)n(C)c4)n(C)c3)cc2c1.Cl	213	–	–	12.5	4.1	–	36	140	–	–
Cl.Cn1cc(NC(=O)c2cc(NC(=O)c3cc(NC(=O)c4cc5cc(N(CCCl)CCCl)ccc5n4C)cn3C)cn2C)cc1C(=O)NCCC(=N)N	457	–	–	1.6	14.7	6.8 and 19	0.42	1.2	1	–
Cl.Cn1cc(NC(=O)c2cc(NC(=O)c3cc(NC(=O)c4cc5cc(NC(=O)c6ccc(N(CCCl)CCCl)cc6)ccc5n4C)cn3C)cn2C)cc1C(=O)NCCC(=N)N	183	–	–	25	61.7	–	0.42	1.2	5	6.8 and 19
